Compounds with a hit are over-represented: about 1.8% of the library has one in this group of screens.
NPY2 pot ag: potentiates or activates human NPY-Y2 receptor; cells expressing NPY-Y2, potentiator/agonist read-out; actives 0.45% (n = 220,000); P49146; activation, % at 3.6 µM; AID 1359; in the data active = activation above about 27%;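 note: cells stimulated with NPY near EC25 plus isoproterenol at EC100; 0% = vehicle plus submaximal agonist and 100% = vehicle plus saturating agonist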
Target sequence (P49146 whole entry, looked up): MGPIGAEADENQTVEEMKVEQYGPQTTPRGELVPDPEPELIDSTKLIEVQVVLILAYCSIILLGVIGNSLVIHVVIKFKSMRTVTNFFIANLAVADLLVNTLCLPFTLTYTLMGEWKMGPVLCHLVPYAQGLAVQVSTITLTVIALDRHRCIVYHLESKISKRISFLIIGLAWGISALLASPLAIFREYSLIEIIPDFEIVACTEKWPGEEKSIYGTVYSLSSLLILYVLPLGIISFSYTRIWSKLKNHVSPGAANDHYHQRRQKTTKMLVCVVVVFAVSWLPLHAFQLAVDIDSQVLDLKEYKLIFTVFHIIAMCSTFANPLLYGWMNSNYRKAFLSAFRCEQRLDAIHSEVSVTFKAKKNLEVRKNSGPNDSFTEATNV
NPY1 pot ag: potentiators or agonists of human neuropeptide Y receptor Y1; actives 0.37% (n = 220,000); activation, % at 3.6 µM; NPY-Y1 expressing cells, potentiator/agonist activation; P25929; AID 1304; in the data active = activation above about 33%, passing the limit was not always enough;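 note: cells stimulated with NPY at EC10 then isoproterenol at EC100; 0% = low agonist plus stimulus and 100% = saturating agonist plus stimulus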
NPY Y1 blocker: antagonists of human neuropeptide Y receptor Y1; P25929; HEK293-CNG Y1 cells, membrane potential fluorescence; NPY at EC95, then isoproterenol; inhibition, % at 3.6 µM; actives 1% (n = 200,000); AID 1040;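 active = inhibition above the campaign mean inhibition of all tested compounds plus 3 SD, cut at about 20% in these data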;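 note: 0% = DMSO wells given NPY plus isoproterenol and 100% = isoproterenol alone without NPY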
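Material: Y1- and CNG-channel-expressing HEK293 cells / Probe or stimulus: NPY 25 nM then isoproterenol 1 µM plus Ro 20-1724 25 µM / Doses: 3.6 µM single dose, DMSO 0.4% / Schedule: compound incubation 1 h at room temperature, readout 45 min post-stimulation / Signal: membrane potential fluorescence / Benchmarks: isoproterenol-only wells as full block versus NPY-plus-isoproterenol wells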
NPY Y2 blocker: antagonists of human neuropeptide Y receptor Y2; NPY-Y2 expressing cells, antagonist mode; P49146; inhibition, % at 2.7 µM; actives 0.99% (n = 140,000); in the data active = inhibition above about 17%;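 note: 0% = vehicle with agonist challenge and 100% = reference antagonist with challenge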
NPY-Y2 confirm: human NPY-Y2 potentiation or agonism, confirmation; shares compounds with NPY2 pot ag; cell-based NPY-Y2 potentiator/agonist assay; activation, % at 3.6 µM; actives 20% (n = 450); AID 1539; in the data active = activation above about 33%
NPY-Y1 potentiator: potentiates or activates NPY-Y1, counter-screen for NPY-Y2 hits | actives 20% (n = 450) | activation, % at 3.6 µM | Y1 HEK293-CNG cells, membrane potential fluorescence | shares compounds with NPY2 pot ag; in the data active = activation above about 45%;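 note: cells stimulated with submaximal NPY then isoproterenol with phosphodiesterase inhibitor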
NPY-Y1 agonist 2: human NPY-Y1 agonism as NPY-Y2 potentiator counter-screen | shares compounds with NPY2 pot ag | HEK293 Y1-CNGC, membrane potential fluorescence | activation, % at 3.6 µM | actives 37% (n = 450) | AID 1702;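 active = activation above the mean of DMSO-only control wells plus 3 SD, cut at about 18% in these data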;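 note: cells stimulated with 1 µM isoproterenol plus the PDE inhibitor Ro 20-1724; 0% = isoproterenol with DMSO and no NPY and 100% = 40 nM NPY; Y1 agonists lower the membrane potential dye signal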
CNGC inh: counter-screen for NPY-Y2 potentiators: inhibitors of CNG channel activity; inhibition, % at 3.6 µM; HEK293-CNG parental, isoproterenol cAMP, membrane potential fluorescence; actives 32% (n = 450); shares compounds with NPY2 pot ag; AID 1703;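 active = inhibition above the control-well mean plus 3 SD of those wells, cut at about 22% in these data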;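 note: 0% = DMSO with isoproterenol and 100% = DMSO without isoproterenol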
NPY-Y2 ag 2: NPY-Y2 agonism, counter-screen for Y2 potentiators; shares compounds with NPY2 pot ag; HEK293 Y2/CNGC cells, membrane potential fluorescence, agonist mode; activation, % at 3.6 µM; actives 56% (n = 450);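 active = activation above the mean of solvent-only control wells plus 3 SD, cut at about 10% in these data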;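 note: cells stimulated by isoproterenol with no NPY added so direct agonism is tested; 0% = DMSO with isoproterenol alone and 100% = NPY at EC100 plus isoproterenol; agonism lowers probe fluorescence through less cAMP and CNG channel opening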
Active calls of the source: *; / = not tested or not shown.

SMILES	NPY2 pot ag	NPY1 pot ag	NPY Y1 blocker	NPY Y2 blocker	NPY-Y2 confirm	NPY-Y1 potentiator	NPY-Y1 agonist 2	CNGC inh	NPY-Y2 ag 2
Cc1ccc(NC2=Nc3ccccc3CS2)cc1	36*	37	6	1	1	-5	5	4	6
CCN1C(=O)C2(C(C#N)=C(N)Oc3n[nH]c(-c4ccc(Cl)cc4)c32)c2ccccc21 (stereo unspecified)	39*	31	-7	5	44*	58*	51*	24*	36*
COc1ccc(CCNc2ccc(N3C(=O)CC(C)C3=O)cc2[N+](=O)[O-])cc1OC (stereo unspecified)	37*	-6	7	/	0	-36	-37	-17	-1
CCCn1c(CCC(=O)O)nc2cc(S(=O)(=O)N(CC)CC)ccc21	-11	16	/	/	/	/	/	/	/
Cc1ccccc1Nc1cccc2nonc12	3	-14	2	4	/	/	/	/	/
COc1ccccc1N(C1=NCCCS1)S(=O)(=O)c1ccc(C(C)(C)C)cc1	-19	11	12	/	/	/	/	/	/
COc1ccc2c(c1)c(=O)c(C(=O)c1ccccc1)cn2Cc1ccc(C)cc1	-17	-48	12	10	/	/	/	/	/
Cc1ccc(CN2C3CCCC2CC(NC(=O)c2ccc(C)cc2)C3)cc1 (stereo unspecified)	-12	-24	3	/	/	/	/	/	/
Nc1cc(-c2ccc(Br)cc2)nn1Cc1ccccc1	36*	31	-4	/	16	-8	8	11	28*
Cc1ccc(C)c(Nc2ncnc(N)c2[N+](=O)[O-])c1	13	15	-2	1	/	/	/	/	/
Cc1nnc(-c2ccc(N3CCCCCC3)c([N+](=O)[O-])c2)o1	-3	20	/	/	/	/	/	/	/
S=C(Nc1ccc(Oc2ccccc2)cc1)N1CCN(c2ccccn2)CC1	-7	10	-1	/	/	/	/	/	/
Oc1ccc(-c2n[nH]c(C(F)(F)F)c2-c2ccccc2)c(O)c1	53*	14	-3	/	17	-4	-13	4	15*
CC(=O)Nc1cc[n+](C(C)C(=O)c2ccc(Br)cc2)cc1 (stereo unspecified)	-4	-22	2	/	/	/	/	/	/
O=C(O)C1CC1C(=O)Nc1cc(F)ccc1F (stereo unspecified)	28*	7	-1	/	-5	0	-1	0	-3
CC(=O)OCC1O[C@@H](O[C@@H]2C[C@H]3C(C)(C)[C@H](OC(C)=O)CC[C@]3(C)[C@H]3CC[C@]45C[C@]4(CC[C@H]5[C@@H](C)C[C@@H](O)[C@H](O)C(C)(C)O)[C@@]32C)[C@H](O)[C@@H](O)[C@@H]1O (stereo partly specified)	35*	31	-10	0	32	31	39*	26*	35*
Cc1[nH]c2ccccc2c1/C=N/NC(=O)c1cccc(S(=O)(=O)Nc2cccc(C(F)(F)F)c2)c1	42*	39	-3	/	41*	60*	46*	35*	40*
Cc1cc(N)n2ncc(-c3ccc(Cl)cc3)c2n1	37*	48	-14	-6	32	52*	40*	39*	44*
CCn1nnc(-c2ccccc2NC(=O)c2cccc(-n3cnnn3)c2)n1	-4	-11	8	2	/	/	/	/	/
O=C(Cn1c(-c2cscn2)nc2ccccc21)Nc1ccc2ccccc2c1	29*	44	-10	-1	18	37	27*	32*	25*
COC(=O)c1nn(-c2ccccc2)nc1-c1nn(-c2ccccc2)nc1C(=O)OC	-8	-8	3	4	/	/	/	/	/
Fc1ccc(NC(=S)N2CCCN(c3ccc(C(F)(F)F)cn3)CC2)c(F)c1	43*	24	/	/	2	-35	-24	-11	8
NC(=O)c1c(-c2ccc(Cl)cc2Cl)csc1NC(=O)Cc1ccccc1	32*	-56	16	7	-8	-44	-37	-17	-6
c1ccc2c(c1)CCN(C1=Nc3cccc4cccc1c34)C2	33*	38	-5	/	64*	88*	62*	62*	61*
CC(C)n1nc(C(=O)Nc2cccc(S(=O)(=O)NCc3ccco3)c2)c2ccccc2c1=O	-21	-12	/	/	/	/	/	/	/
SMILES	NPY2 pot ag	NPY1 pot ag	NPY Y1 blocker	NPY Y2 blocker	NPY-Y2 confirm	NPY-Y1 potentiator	NPY-Y1 agonist 2	CNGC inh	NPY-Y2 ag 2
O=S(=O)(Nc1cc2nc3ccccc3nc2n1Cc1ccccc1)c1ccc(Cl)cc1	-5	-11	-1	0	/	/	/	/	/
Cc1cccc(C)c1NS(=O)(=O)c1ccc(NC(=O)c2ccc(Cl)c([N+](=O)[O-])c2)cc1	38*	29	-11	-1	35*	41	37*	29*	43*
O=Cc1cc2ccccc2nc1SCc1ccc(Cl)c(Cl)c1	0	2	6	1	/	/	/	/	/
Cc1cc(CN(C)C(=O)c2cc(COc3ccc4ncccc4c3)on2)on1	38*	-8	-3	/	-6	-44	-28	-12	-11
Cc1ccc(-c2cc(Cc3ccccn3)c(=O)[nH]n2)cc1	6	-12	/	/	/	/	/	/	/
OC(COc1ccc(-c2ccccc2)cc1)CN1CCOCC1 (stereo unspecified)	56*	10	3	/	-5	-11	3	2	2
Cc1sc2cc3c(c(C(=O)c4ccccc4)[n+]2c1C)-c1cccc2cccc-3c12	31*	16	1	6	20	11	8	9	16*
C#CC(=O)N(c1ccc(OC)cc1OC)C(C(=O)NC1CCCC1)c1cccs1 (stereo unspecified)	35*	15	-7	/	11	40	16	48*	21*
CCN(CC(=O)NCc1ccc(F)cc1)C(=O)/C=C/c1cccs1	9	-5	-1	/	/	/	/	/	/
COc1ccc(Cn2c(=O)c3[nH]cnc3n(-c3ccc(C)cc3)c2=O)cc1	-18	-13	/	/	/	/	/	/	/
CN1CCCCCC1C(=O)N1CCC(N2CCC(C(=O)N3CCOCC3)CC2)CC1 (stereo unspecified)	-12	11	-6	/	/	/	/	/	/
Cc1ccc(C)c(OCC(O)CN2CCC(C)CC2)c1C (stereo unspecified)	-3	-4	5	5	/	/	/	/	/
C/C(=C\c1ccccc1)C(=O)N1CCN(c2cccc(C(F)(F)F)c2)CC1	-22	-5	15	12	/	/	/	/	/
COCCCn1c(O)c(/C=C2\N=C(C#N)C(=Nc3ccc(C)cc3)O2)sc1=S	37*	27	/	/	19	9	-2	-4	27*
Nc1nc(CN2CCN(c3cccc(Cl)c3)CC2)nc(N2CCCc3ccccc32)n1	-37	-59	13	16	/	/	/	/	/
C/C(CCC(C)C)=N\Nc1cc(C)c2ccccc2n1	7	-5	4	/	/	/	/	/	/
FC(F)(F)c1cnc(NNC(=S)Nc2ccc(Cl)cc2)c(Cl)c1	42*	38	-5	5	8	-27	-14	-7	16*
